# High-throughput results: PubChem, Broad Institute
# The list is not random: actives were taken first. Their share in the collection is about 2.8%.
# CAL PDZ FP-1: untagged CAL PDZ binding inhibitors, primary screen, biochemical, fluorescence polarization, HTS | Golgi-associated PDZ and coiled-coil motif-containing protein (Homo sapiens), Q9HD26 | purified CAL PDZ, TMR-peptide fluorescence polarization, 1 h | inhibition, % at 24.9 µM | hit rate 0.92% among 300,000 | AID 602252, 2012;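 active = mean inhibition of at least 30% with at least half of replicates also reaching 30%; inconclusive = no clear call, values can overlap the other calls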;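 note: 0% = DMSO neutral control and 100% = excess unlabeled competitor peptide PRC23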
# SR-BI uptake up: activators of SR-BI mediated DiI-HDL uptake, primary screen, ldlA[mSR-BI] CHO cells, DiI fluorescence. 3 h; 100 = double the neutral-control signal. activation, % at 12.5 µM. hit rate 0.096% among 320,000;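 active = mean replicate activation of at least 60% and every replicate at or above 60%; inconclusive = mean or all-replicate condition met, but not both; inactive = mean below 60% and not all replicates reaching 60%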;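 note: 0% = median plate neutral-control signal and 100% = twice that signal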
#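 System: CHO ldlA[mSR-BI] cells / Medium: HEPES-buffered (25 mM, pH 7.4) F12 plus 0.5% BSA / Probe or stimulus: labelled HDL, 10 µg/mL / Doses: single compound concentration, delivered by pin transfer / Schedule: 3 h, 37 °C / Measured by: DiI fluorescence, bottom read / Measure: cell-associated DiI fluorescence as measure of HDL uptake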
# dFosB act-1: activators of delta FosB homodimer, primary screen, biochemical, fluorescence polarization, TAMRA-CDK5 oligo, single point. Protein FosB (Mus musculus), P13346. purified delta FosB; percent of positive-control signal above neutral wells. activation, % at 25 µM. hit rate 0.99% among 340,000. AID 493131, 2011;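 active = mean activation above about 17%, with every replicate also reaching it, limit read from the data, passing the limit was not always enough; inconclusive = only one of the two conditions met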
# Target sequence (P13346 whole entry, looked up): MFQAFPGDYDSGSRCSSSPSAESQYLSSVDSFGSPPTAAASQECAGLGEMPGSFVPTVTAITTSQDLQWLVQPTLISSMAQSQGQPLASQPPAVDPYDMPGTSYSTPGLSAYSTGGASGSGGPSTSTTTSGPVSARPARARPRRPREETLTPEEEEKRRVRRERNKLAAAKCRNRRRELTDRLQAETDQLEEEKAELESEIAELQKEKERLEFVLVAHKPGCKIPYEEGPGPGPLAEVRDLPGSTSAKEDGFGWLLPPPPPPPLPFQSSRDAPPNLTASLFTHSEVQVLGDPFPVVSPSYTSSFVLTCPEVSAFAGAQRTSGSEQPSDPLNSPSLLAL
# SR-BI HDL uptake: inhibitors of SR-BI mediated HDL lipid uptake, primary screen, ldlA[mSR-BI] cells, fluorescence, single point. Scavenger receptor class B member 1 (Mus musculus), Q61009. ldlA[mSR-BI] CHO cells, DiI-HDL uptake fluorescence, 3 h. inhibition, % at 12.5 µM. hit rate 0.96% among 320,000. AID 488896, 2010;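 active = mean replicate inhibition of at least 70% and a set share of replicates each scoring 70 or more; inconclusive = meets just one of the two criteria; inactive = fails both criteria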;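 note: 0% = median of neutral control wells and 100% = median of positive control wells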
# CAL PDZ FP-2: CAL PDZ peptide-binding inhibitors, primary screen, biochemical, fluorescence polarization, Cer-tagged CAL PDZ, HTS; purified CAL PDZ, TMR-peptide fluorescence polarization, 1 h; inhibition, % at 20 µM; hit rate 0.02% among 330,000; AID 504414, 2011;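 active = highest replicate inhibition of at least 40%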;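 note: plate controls were DMSO neutral control wells for no effect and unlabeled competitor peptide control wells for full effect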
#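 Material: tagged CAL PDZ domain; buffer or medium: 25 mM sodium phosphate pH 7.4, 150 mM NaCl, TCEP, IgG, Thesit; compound dosing: single point, 20 µM; schedule: 1 h incubation at room temperature before polarization reading; measured by: FP readout, S and P plane fluorescence; read-out basis: percent inhibition from loss of millipolarization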
# dFosB act-2: activators of mouse delta FosB DNA binding, confirmation, biochemical, fluorescence polarization, TAMRA-CDK5 oligo, cherry-picked samples; 2,400 tested, under 10 active; AID 588690, 2011; purified delta FosB; normalised: neutral wells 0, positive control 100; shares compounds with dFosB act-1; activation, % at 24.9 µM;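 active = highest replicate activation at or above 34% and every replicate reaching that threshold; inconclusive = meets only one of the two criteria; inactive = meets neither criterion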;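 note: higher polarization means more probe DNA bound by delta FosB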
# Starred values were filed as active, the others as inactive; ? = inconclusive; · = no result given.
SMILES,CAL PDZ FP-1,SR-BI uptake up,dFosB act-1,SR-BI HDL uptake,CAL PDZ FP-2,dFosB act-2
C[C@@H]1O[C@@H](OC[C@H]2O[C@@H](Oc3cc(O)c4c(=O)cc(-c5ccc(O)c(O)c5)oc4c3)[C@H](O)[C@@H](O)[C@@H]2O)[C@H](O)[C@H](O)[C@H]1O,-4,-11,12,11,0,·
CCc1ccc(NC(=O)NNC(=O)c2cc3ccccc3cc2O)cc1,-3,-38,39*,38,-2,4
CCOC(=O)c1cnc(SCc2nc(N)nc(Nc3ccccc3)n2)nc1N,1,-24,35*,24,-2,-1
Oc1ccc(Br)cc1-c1ccnn1-c1ccccc1,-5,8,-1,-8,-1,·
Cc1cc(C)c2c(N)c3ccccc3nc2n1,0,4,31*,-4,-2,4
COc1ccc2nc(NC(=O)Nc3cccc4ccccc34)sc2c1,-3,-46,57*,46,-1,1
COc1ccc(NC(=O)C2(c3ccc(NC(=O)c4ccc(C)cc4)cc3)CCCC2)cc1,·,-4,23*,4,0,0
Cc1cccc(C(=O)N/N=C2\CS(=O)(=O)N(C)c3ccsc32)c1,-2,·,26*,·,-3,1
Oc1oc(-c2ccccc2Br)nc1C=Nc1ccc(Br)cn1,-1,0,47*,0,-3,-2
COc1ccc(NC(=O)c2cn(C)c(=O)c3cc(OC)c(OC)cc23)c(OC)c1,-3,·,20*,·,0,2
COc1ccc(-c2cc(C(=O)Nc3c(C)n(C)n(-c4ccccc4)c3=O)no2)cc1OC,1,·,-13,·,-3,·
CSc1nc2ccc3nc(NC(=O)C4COc5ccccc5O4)sc3c2s1 (stereo not drawn),6,-28,70*,28,-1,-1
CCOc1cc2[nH]c(=S)n(Cc3ccc(C)o3)c(=O)c2cc1OCC,·,-57,34*,57,0,3
Cc1cc(O)c(-c2n[nH]c3c2C(c2cccc(O)c2)N(Cc2cccnc2)C3=O)cc1Cl (stereo not drawn),-1,23,23*,-23,-3,2
COc1cc(CNc2ccc3[nH]c(=O)[nH]c3c2)ccc1OCc1ccc(Cl)cc1,-2,-63,-5,63,0,·
Cc1sc2nc(SCC(=O)Nc3ccccc3F)[nH]c(=O)c2c1C,-1,29,23*,-29,-2,0
COc1ccc(NC(=O)NNC(=O)COc2ccc3cc(Br)ccc3c2)cc1OC,-6,-35,144*,35,-2,6
O=C(CNC(=O)[C@@H]1Cc2ccccc2CN1)NCc1ccco1,-4,-3,-12,3,-2,·
NS(=O)(=O)c1ccc(CNC(=O)c2cc(-c3cccnc3)nc3ccc(Cl)cc23)cc1,-3,-15,15,15,0,·
COc1cccc(NC(=O)N2CCCC2C(=O)NC23CC4CC(CC(C4)C2)C3)c1 (stereo not drawn),-1,19,-1,-19,-2,·
COc1cc(NC(=O)c2cc([N+](=O)[O-])ccc2NC(=O)CNCc2ccccn2)cc(OC)c1,0,·,35*,·,-2,-1
Cc1ccc(N(C)S(=O)(=O)c2csc(C(N)=O)c2)cc1C,-6,-7,-4,7,2,·
COc1ccc(CCNc2ccc(C(CC(N)=O)NC(=O)c3ccccc3)cc2[N+](=O)[O-])cc1 (stereo not drawn),-6,3,32*,-3,0,-2
CCN1C(=O)[C@H]2[C@@H](c3ccc(-c4cccc(Cl)c4)cc3)N[C@@](Cc3ccccc3)(C(=O)OC)[C@H]2C1=O,-2,25,-4,-25,0,·
O=C(Cc1ccc(NC(=O)C2CCCN(C(=O)C3CCCCC3)C2)cc1)Nc1cccc(C(=O)N2CCCC2)c1 (stereo not drawn),-6,-58,-6,58,-1,·
SMILES,CAL PDZ FP-1,SR-BI uptake up,dFosB act-1,SR-BI HDL uptake,CAL PDZ FP-2,dFosB act-2
Cc1ccc(C)c(S(=O)(=O)N2CCN(C(=O)c3cncc(Br)c3)CC2)c1,-5,-8,-3,8,-4,·
COc1ccc(N2C(=O)N[C@@H](Cc3ccccc3)C2=O)cc1OC,3,24,-4,-24,-3,·
O=C(CCN1C(=O)c2cccc3cccc(c23)C1=O)Nc1ccccc1,-2,24,27*,-24,-2,0
O=C(CN1C(=O)S/C(=C\c2ccc(Cl)cc2)C1=O)NNC(=O)c1ccccc1O,-1,19,26*,-19,-1,2
O=C(O)c1ccc2c(c1)-c1cc(C(=O)O)ccc1S2(=O)=O,·,5,-2,-5,1,·
N#Cc1ccc(Oc2ccc(-c3nc4ccccc4nc3-c3ccccc3)cc2)cc1C#N,-2,10,-1,-10,1,·
Cc1ccc(C)c(NC(=O)CSc2nnc(NC(=O)C3CC3)s2)c1,1,3,28*,-3,0,5
CN(c1cccc(NC(=O)c2ccc(Cl)c(S(=O)(=O)Nc3ccccc3)c2)c1)S(C)(=O)=O,-3,-52,-11,52,-3,·
CCOc1ccc(N2C(=O)CC(NC3CCN(C(=O)c4cccs4)CC3)C2=O)cc1 (stereo not drawn),-2,·,-5,-8,-1,·
Clc1cccc(-c2ccnc3nc(-n4cccc4)nn23)c1,·,-24,37*,24,-1,-2
CCOc1ccc(Br)cc1C(=O)Nc1ccc(C(=O)NCC(C)C)cc1,·,-51,74*,51,-2,2
COC(=O)[C@H](Cc1c[nH]c2ccccc12)NC(=O)NCc1ccccc1,-1,-1,-5,1,0,·
Cc1c(Cl)cccc1NC(=O)NCc1ccc(F)cc1,-2,-22,28*,22,-3,-3
Cc1nnc(NC(=O)C2CCN(S(=O)(=O)c3ccc(Cl)cc3)CC2)s1,-6,23,-8,-23,-1,·
COc1ccc(NC(=O)CCCn2c(=O)c3sccc3n(Cc3ccc(C)cc3)c2=O)cc1,·,-4,29*,4,-1,-1
